High-throughput results (PubChem)
KCNK3 inh: human KCNK3 channel inhibition, primary screen; CHO-KCNK3 thallium flux, FluxOR fluorescence; active compounds read low; O14649; 340,000 compounds, 0.84% hits; B-score at 10 µM;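 active = B-score under library mean minus 4 SD, starting fluorescence ratio at most library mean plus 5 SD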;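 note: more negative B-score means stronger inhibition of thallium flux through KCNK3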
KCC2 mod: KCC2 (human) Cl- transport modulation; B-score of Tl+ flux slope (higher = more flux/activation; lower = inhibition) at 10 µM; KCC2 cells, thallium flux FluoZin-2 fluorescence; Q9H2X9; 190,000 compounds, 2.2% hits;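 active = thallium flux slope and its plate-corrected score both differing from the plate sample mean at a set confidence after two filtering rounds, in either direction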;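 note: slope of fluorescence scaled to starting intensity during 10 to 20 s after thallium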
KCNK9 block: inhibitors of human KCNK9 two-pore domain potassium channel; Q9NPC2; HEK293 KCNK9, FluxOR thallium flux fluorescence; active compounds read low; B-score at 10 µM; 310,000 compounds, 1.2% hits; AID 488922;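 active = ratio B-score over 3 SD below the library mean, with starting fluorescence within 5 SD of its mean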;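 note: negative B-score means less thallium flux so channel inhibition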
hERG rescue: hERG (human) protection from proarrhythmic block; Q12809; CHO-hERG, FluxOR thallium flux, dofetilide IC70 present; activation (rescue from dofetilide block), less the hit threshold, % at 10 µM; 310,000 compounds, 0.51% hits;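 active = activation above the mean of controls blocked by dofetilide plus 5 SD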;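 note: thallium influx through hERG after potassium depolarization seen as dye fluorescence rise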
KCNQ1 act: potentiators or activators of human KCNQ1 potassium channel | P51787 | CHO-K1 KCNQ1, thallium flux FluxOR fluorescence; active compounds read high | B-score at 10 µM | 310,000 compounds, 0.35% hits | AID 2648;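 active = fluorescence ratio B-score, a plate-corrected score, at least three library SD, with initial intensity B-score within 5 SD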
Target sequence (P51787 whole entry, looked up): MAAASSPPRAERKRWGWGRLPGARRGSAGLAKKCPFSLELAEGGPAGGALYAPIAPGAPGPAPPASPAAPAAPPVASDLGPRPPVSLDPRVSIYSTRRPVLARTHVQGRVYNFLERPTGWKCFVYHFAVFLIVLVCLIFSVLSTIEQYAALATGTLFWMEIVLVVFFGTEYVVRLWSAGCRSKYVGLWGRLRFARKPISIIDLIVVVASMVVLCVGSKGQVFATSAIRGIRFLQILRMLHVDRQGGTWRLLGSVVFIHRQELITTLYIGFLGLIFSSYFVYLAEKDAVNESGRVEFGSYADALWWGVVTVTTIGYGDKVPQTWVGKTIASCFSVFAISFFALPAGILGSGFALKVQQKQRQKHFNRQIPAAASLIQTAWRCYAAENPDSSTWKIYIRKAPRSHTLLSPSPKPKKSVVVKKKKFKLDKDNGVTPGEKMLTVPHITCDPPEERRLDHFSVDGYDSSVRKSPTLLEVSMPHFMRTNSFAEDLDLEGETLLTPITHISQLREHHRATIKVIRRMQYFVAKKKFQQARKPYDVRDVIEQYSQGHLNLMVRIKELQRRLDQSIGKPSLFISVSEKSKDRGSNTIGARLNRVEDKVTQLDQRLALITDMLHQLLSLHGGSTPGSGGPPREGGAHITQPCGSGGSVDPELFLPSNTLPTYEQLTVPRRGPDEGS
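Doses: Single concentration per compound, DMSO matched to controls | Test system: KCNQ1-transfected CHO-K1 cells | Timing: 90 min dye loading and 20 min compound exposure, both at room temperature | Measured by: Kinetic FluxOR thallium fluorescence, 10-s 1-Hz baseline, 110-s post-stimulus read | Medium: Assay buffer with matched DMSO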
KCNQ1 block: human KCNQ1 channel inhibition. P51787. CHO-K1 KCNQ1, FluxOR thallium flux fluorescence; active compounds read high. B-score at 10 µM. 310,000 compounds, 1.3% hits;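 active = compounds whose thallium flux B-score, printed positive for inhibition, exceeds three library SD while starting fluorescence stays within three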;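 note: channel opened by potassium depolarization with thallium stimulus after 20 min compound exposure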
KCNK9 block conf: confirmation of human KCNK9 potassium channel inhibitors; shares compounds with KCNK9 block; HEK293 KCNK9 cells, FluxOR thallium flux fluorescence; inhibition, % at 10 µM; 4,900 compounds, 43% hits; AID 492992;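 active = thallium signal inhibited by more than 5 SD of the compound-free buffer control wells, on both duplicate plates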
Kir2-1 spec: mouse Kir2.1 off-target activity of KCNK9 modulators; shares compounds with KCNK9 block; Kir2.1 cells, FluxOR thallium flux fluorescence; inhibition, % at 10 µM; 4,900 compounds, 4% hits;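 active = thallium signal drop more than 5 SD beyond the mean of the no-compound control wells, seen in both duplicate plates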;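 note: signal is fluorescence rise after thallium addition divided by baseline fluorescence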
HEK293 Tl ctr: second check of KCNK9 modulator effects in non-induced HEK293 cells. shares compounds with KCNK9 block. FluxOR thallium flux. inhibition, % at 10 µM. 4,900 compounds, 40% hits. AID 492997;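 active = thallium signal drop beyond 5 SD of the untreated control mean, on both duplicate plates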
Hits are given with their value; i = inactive; nt = no result shown. This is a sample that favours compounds with a hit; in the whole collection about 4.1% have one here.

SMILES	KCNK3 inh	KCC2 mod	KCNK9 block	hERG rescue	KCNQ1 act	KCNQ1 block	KCNK9 block conf	Kir2-1 spec	HEK293 Tl ctr
COc1cccc(C(C)N(C)Cc2nc(COc3ccccc3)no2)c1 (stereo not drawn)	i	i	i	i	i	i	nt	nt	nt
Cc1ccc([N+](=O)[O-])cc1N=C(c1cccc(Br)c1)N1CCOCC1	-12	i	-20	i	i	i	57%	i	33%
O=[N+]([O-])c1cc(-c2nc(-c3ccncc3)no2)cc([N+](=O)[O-])c1	i	i	i	i	i	i	nt	nt	nt
CC(C)C(=O)NC(c1ccc(Cl)cc1Cl)c1ccc2cccnc2c1O (stereo not drawn)	i	nt	i	i	i	i	i	i	28%
CCC(C)C(NS(=O)(=O)c1ccc(C)cc1)C(=O)NCCCN1CCOCC1 (stereo not drawn)	i	nt	i	i	i	i	nt	nt	nt
CCOC(=O)c1ccccc1NC(=O)c1cn(-c2ccc(OC)cc2)c(=O)c2ccccc12	i	i	-9.3	i	i	i	26%	i	i
Cc1cccc2sc(NNC(=O)c3ccc(S(=O)(=O)N4CC(C)CC(C)C4)cc3)nc12 (stereo not drawn)	i	i	i	i	i	6	i	i	i
CCCCC(=O)Nc1nnc(-c2ccco2)o1	i	i	i	i	i	i	nt	nt	nt
O=C(NC1CCCN(Cc2ccc(Cl)cc2)C1)c1c(F)ccc(F)c1F (stereo not drawn)	i	nt	i	i	i	i	nt	nt	nt
S=C(Nc1ccccc1)N1CCn2cccc2C1c1cccnc1 (stereo not drawn)	i	i	i	i	i	i	nt	nt	nt
COc1ccccc1C/C(N)=N/OC(=O)COc1cccc2ccccc12	i	nt	i	i	i	i	i	i	i
CCN1CCN(c2oc(-c3ccccc3)nc2S(=O)(=O)c2ccc(C)cc2)CC1	i	nt	nt	nt	nt	nt	nt	nt	nt
Clc1ccc(NC2(c3nnnn3C3CCCCC3)CCCCC2)cc1	i	i	i	i	i	i	nt	nt	nt
Cc1cccc(SCc2noc(C(=O)NC(C)C)c2C(=O)O)c1	i	i	i	i	i	i	nt	nt	nt
CCOC(=O)c1c(C)[nH]c(C)c1C(=O)CSc1nc2ccccc2n1CC	i	i	i	i	i	i	nt	nt	nt
CCc1ccc(CN(Cc2cccnc2)C(=O)/C=C/c2ccc(OC)cc2)cc1	i	nt	i	i	i	i	i	i	i
C=C1[C@H](C)CN[C@H]1CCO	i	nt	nt	nt	nt	nt	nt	nt	nt
O=S(=O)(N1CCCCC1)n1c(Cc2ccccc2)nc2ccccc21	i	i	-21	i	i	i	76%	i	42%
C/C(=N\NC(=O)CSc1nc2ccccc2s1)c1cccnc1	i	i	i	i	i	i	nt	nt	nt
CCn1c(SCc2ccccc2Cl)nc2nc3c(cc2c1=O)CCCC3	i	i	i	i	i	i	i	i	i
O=C(COC(=O)c1ccc(O)cc1)Nc1cc(C(F)(F)F)ccc1Cl	i	i	i	i	i	i	nt	nt	nt
CC(=O)c1cccc(CN2CCCC(N3CCN(c4ccccc4F)CC3)C2)c1 (stereo not drawn)	i	nt	i	i	i	i	i	i	i
CN(C(=O)COC(=O)CCc1c[nH]c2ccccc12)C(c1ccccc1)c1ccccc1	i	i	-9.5	i	i	i	43.5%	i	27.5%
NC(=O)CC(NC(=O)c1ccc(Br)cc1)c1ccc(N2CCCCCCC2)c([N+](=O)[O-])c1 (stereo not drawn)	i	nt	-10	i	i	i	30%	i	42%
